What all share (type): functional, organism-based
For assay [1], the system named is Lacticaseibacillus casei. Nature of the assay: Compound was measured for the 50% growth inhibition of Lactobacillus casei MTX resistant microorganism. The conditions noted are these: for IC50: Lacticaseibacillus casei, read-out: I50. The method, boiled down: (§1)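 Drug solution concentrations were set either by weight or by UV absorbance at pH 7.4, using extinction coefficients of 9600 at 270 nm or 10 250 at 301 nm. The 7,8-dihydro form was made by treating the potassium salt with excess sodium dithionite at room temperature. The tetrahydro forms came from catalytic or enzymatic reduction.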

For assay [2], the system named is Enterococcus faecium. The experiment in a line: Compound was measured for the 50% growth inhibition of Streptococcus faecium ATCC 8043 microorganism. The conditions noted are these: for IC50: Enterococcus faecium, ATCC 8043, read-out: I50. The method, boiled down:
(§2)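 Growth-inhibition test. The reduced test forms were quantified by UV absorbance at pH 7.4 using a molar absorptivity at 270 or 301 nm. Other forms were quantified by weight. The 7,8-dihydro form was made by excess sodium dithionite reduction of the aqueous potassium salt at room temperature.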

Assay [3] relates to Enterococcus faecium. The experiment in a line: Compound was measured for the 50% growth inhibition of Streptococcus faecium MTX resistant microorganism. The conditions noted are these: for IC50: Enterococcus faecium, read-out: I50. The essentials:
as §2

Assay [4] deals with Lacticaseibacillus casei. The experiment in a line: Compound was measured for the 50% growth inhibition of Lactobacillus casei ATCC 7469 microorganism. The conditions noted are these: for IC50: Lacticaseibacillus casei, ATCC 7469, read-out: I50. The method, boiled down:
as §1

Values after ≈ are worked out from the molar mass of the structure shown.

In the case of `Nc1nc(O)c2nc(CCOc3ccc(C(=O)NC(CCC(=O)O)C(=O)O)cc3)cnc2n1` (stereo not drawn), the IC50 in the assay on Lacticaseibacillus casei [1] is 1000 ng/mL (≈ 2.19 µM); with Enterococcus faecium [2], 14 ng/mL (≈ 0.0307 µM); with Enterococcus faecium [3], 260 ng/mL (≈ 0.57 µM); in the assay on Lacticaseibacillus casei [4] it was 320 ng/mL (≈ 0.701 µM).
`Nc1nc(O)c2c(n1)NCC(CCOc1ccc(C(=O)NC(CCC(=O)O)C(=O)O)cc1)=N2` (stereo not drawn): the IC50 was 700 ng/mL (≈ 1.53 µM) in the assay on Lacticaseibacillus casei [1] and 240 ng/mL (≈ 0.524 µM) with Lacticaseibacillus casei [4].
Take `Nc1nc(O)c2c(n1)NCC(CCOc1ccc(C(=O)NC(CCC(=O)O)C(=O)O)cc1)N2` (racemic): the I50 in the assay with Lacticaseibacillus casei [1] worked out at 19 ng/mL; in the assay on Enterococcus faecium [2], 0.7 ng/mL; in the assay on Enterococcus faecium [3], 50 ng/mL; in the assay on Lacticaseibacillus casei [4], 10 ng/mL.
The like results for `Nc1nc(O)c2c(n1)NCC(CCOc1ccc(C(=O)NC(CCC(=O)O)C(=O)O)cc1)N2` (stereo in doubt) were, in that order, 64 ng/mL, 9 ng/mL, > 200 ng/mL and 56 ng/mL.
Turning to `CN(Cc1cnc2nc(N)nc(N)c2n1)c1ccc(C(=O)N[C@@H](CCC(=O)O)C(=O)O)cc1` [METHOTREXATE], the I50 in the assay with Lacticaseibacillus casei [1] is > 500000 ng/mL. The IC50 in the assay on Enterococcus faecium [2] is 0.05 ng/mL (≈ 0.00011 µM); in the assay on Enterococcus faecium [3], 3500 ng/mL (≈ 7.7 µM); in the assay with Lacticaseibacillus casei [4], 0.07 ng/mL (≈ 0.000154 µM).

Source of the values: ChEMBL document CHEMBL1121525, “Folate analogues altered in the C9--N10 bridge region. 14. 11-Oxahomofolic acid, a potential antitumor agent” (J Med Chem, 1980).
